Data reported in PubChem BioAssay AID588776 (Johns Hopkins Ion Channel Center, 2011).
Activity calls are given as the source filed them.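 How the source made its calls: active means peak inhibition of the KCNK3 potassium channel above 30% at some tested dose, plus a fitted dose response curve; inactive means no inhibition at any dose, or no curve could be fitted.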

Molecular target: Potassium channel subfamily K member 3 (Rattus norvegicus) (UniProt O54912)
Experiment: off-target block of rat KCNK3 – cell-based, FluxOR thallium flux, CRC set 1, selectivity assay for KCNK9 inhibitor project, SAR follow-up (AID 588776)
Conditions: KCNK3-expressing cells, FluxOR thallium flux fluorescence; for flux ratio, lower = inhibition: at 30 µM (top of the series)
Procedure, shortened: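 Schedule: 90 min dye loading, 20 min compound exposure, both room temperature; Assay system: tetracycline-induced KCNK3-expressing CHO cells; Technique: kinetic fluorescence of FluxOR thallium-sensitive dye after stimulus addition; Evaluation: baseline-normalized fluorescence change, IC50 and Hill fit.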

Chain of Potassium channel subfamily K member 3 (Rattus norvegicus) (O54912 whole entry, looked up): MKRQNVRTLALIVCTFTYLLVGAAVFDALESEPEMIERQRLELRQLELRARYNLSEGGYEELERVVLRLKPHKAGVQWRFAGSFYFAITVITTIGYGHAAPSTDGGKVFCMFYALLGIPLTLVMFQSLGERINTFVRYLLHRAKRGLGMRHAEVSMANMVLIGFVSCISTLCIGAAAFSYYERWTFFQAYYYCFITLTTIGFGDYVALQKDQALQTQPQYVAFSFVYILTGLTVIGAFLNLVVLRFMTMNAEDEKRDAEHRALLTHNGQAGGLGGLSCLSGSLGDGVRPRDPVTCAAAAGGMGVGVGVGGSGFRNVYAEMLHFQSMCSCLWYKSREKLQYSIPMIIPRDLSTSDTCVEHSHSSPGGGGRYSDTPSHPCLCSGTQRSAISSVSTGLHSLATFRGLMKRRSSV

SMILES | flux ratio, lower = inhibition | IC50
CC(C1CC2CCC1C2)n1c(-c2cccc(N(C)C)c2)n[nH]c1=S (stereo not drawn) | inactive | 
C[C@@H](C1CCCCC1)n1c(-c2ccco2)n[nH]c1=S |  | > 30 µM
CC(C1C2CCC1CC2)n1c(-c2ccco2)n[nH]c1=S (stereo not drawn) | inactive | 
CC(CCC1CCCC1)n1c(-c2ccco2)n[nH]c1=S (stereo not drawn) |  | 2.36 µM
CC(C1CC2CCC1C2)n1c(-c2ccc(N(C)C)cc2)n[nH]c1=S (stereo not drawn) | inactive | 
C[C@H](C1CCCCC1)n1c(-c2ccco2)n[nH]c1=S | inactive | 
CC(C1CC2CCC1C2)n1c(-c2ccncc2)n[nH]c1=S (stereo not drawn) | inactive | 
CC(CC1CC2CCC1C2)n1c(-c2ccco2)n[nH]c1=S (stereo not drawn) |  | 15.8 µM

Further lines, results first:

flux ratio, lower = inhibition | IC50 | SMILES
 | 14.7 µM | COc1cccc(C(=O)CSc2nnc(-c3ccco3)n2C(C)C2CC3CCC2C3)c1 (stereo not drawn)
 | 1.22 µM | CC(C1CC2CCC1C2)n1c(SCC(=O)c2ccccc2)nnc1-c1ccco1 (stereo not drawn)
 | 4.87 µM | CC(C1CC2CCC1C2)n1c(SCC(=O)c2ccc3c(c2)OCO3)nnc1-c1ccco1 (stereo not drawn)
 | 7.94 µM | CC(C1CC2CCC1C2)n1c(SCC(=O)c2ccc(Cl)c(Cl)c2)nnc1-c1ccco1 (stereo not drawn)
 | 15.5 µM | COc1ccc(CCSc2nnc(-c3ccco3)n2C(C)C2CC3CCC2C3)cc1OC (stereo not drawn)
